Test results as given in PMC11871924 (International Journal of Nanomedicine, 2025).

What was measured:
[1] = system: VX2 orthotopic liver tumors; assay: Rabbit VX2 orthotopic liver tumor model, DSA-guided arterial infusion, PET/CT; type: in vivo, New Zealand White rabbits; settings: n=4, mean ± s.d.
Outline: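 New Zealand White rabbits (4 months, n=4/group) had 1 mm3 VX2 tumour blocks implanted in the left liver lobe under ultrasound, followed by i.m. penicillin for 3 days and CT sizing. DSA-guided hepatic arterial infusion delivered PBS, oxaliplatin or test nanoparticles (5 mg/kg), doses converted by body surface area. Tumour SUV was measured by PET/CT before and 7 days after infusion.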

[2] = system: H22 orthotopic liver tumors; assay: Mouse orthotopic H22 hepatocellular carcinoma model; type: in vivo, BALB/c mice
Outline: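 Female BALB/c mice (6–8 weeks) received 106 log-phase H22 cells in matrix gel, injected into an exteriorised liver lobe via abdominal incision. At ~50 mm3 tumours, groups (n=5) received i.v. PBS (100 μL), 100 μL nanoparticles daily for 6 days, or oxaliplatin 5 mg/kg every two days ×3. Growth was imaged by IVIS after i.p. D-luciferin (200 μL, 15 mg/mL) on days 5, 10, 15. Body weight was recorded.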

BSA = BSA (Bos taurus, UniProt P02769); type: binding, bovine; settings: 2–10 μM quencher, BSA 2 μM
Outline: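 BSA (2 μM) titrated with test compound at 0, 2, 4, 6, 8, 10 μM (0–20 μM for one reagent). Site competition used phenylbutazone, ibuprofen or digitoxin (2 μM final) added before the test compound. Steady-state BSA fluorescence was measured without and with quencher. Kq, Kb and n were calculated from the quenching formulas, taking biomolecule average lifetime as 10−8 s.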

Sequence of BSA (P02769 25-607): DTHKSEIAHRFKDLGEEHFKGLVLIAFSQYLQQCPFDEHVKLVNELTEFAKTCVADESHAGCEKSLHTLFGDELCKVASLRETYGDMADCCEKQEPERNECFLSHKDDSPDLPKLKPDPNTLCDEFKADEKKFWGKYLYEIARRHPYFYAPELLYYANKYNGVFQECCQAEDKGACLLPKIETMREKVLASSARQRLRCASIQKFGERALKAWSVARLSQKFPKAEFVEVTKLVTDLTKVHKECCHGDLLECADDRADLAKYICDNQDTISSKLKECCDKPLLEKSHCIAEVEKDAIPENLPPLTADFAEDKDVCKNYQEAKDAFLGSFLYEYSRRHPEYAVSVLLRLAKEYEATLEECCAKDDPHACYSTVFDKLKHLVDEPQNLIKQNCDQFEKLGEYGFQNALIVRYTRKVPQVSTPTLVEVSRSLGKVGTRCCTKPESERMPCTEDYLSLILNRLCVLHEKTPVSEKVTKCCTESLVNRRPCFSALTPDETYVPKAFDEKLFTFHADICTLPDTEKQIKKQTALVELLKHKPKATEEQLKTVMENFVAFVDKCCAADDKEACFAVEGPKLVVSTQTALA

Quenching of BSA Trp-214 fluorescence emission (BSA) | Molecule | Tumor standardized uptake value (SUV) before treatment [1] | Body weight of some mice during treatment ([2]; decrease from the initial 20 g, oxaliplatin 5 mg/kg i.v. every two days ×3) | Effect on orthotopic tumors (in vivo imaging) ([2]; mouse orthotopic H22 model, i.v., n=5)
 | O=C1[O][Pt]2([NH][C@@H]3CCCC[C@H]3[NH]2)[O]C1=O [oxaliplatin] | 5.44±0.43 | 13 g | effectively inhibited
could quench | Ir(ppy)2-diimi dazole [Ir-diim] |  |  | 
